Reference: PubChem BioAssay AID588760 (Johns Hopkins Ion Channel Center, 2011)
Activity calls are given as the source filed them.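 The calls were made as follows: active = fitted dose response curve and peak inhibition of the Kir2.1 potassium channel above 30% at some dose; inactive = no dose response or no inhibition at any dose.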

molecular target: Inward rectifier potassium channel 2 (Mus musculus) (UniProt P35561); assay: Kir2.1 channel inhibition, specificity check, SAR follow-up, selectivity assay for KCNK9 inhibitor project, cell-based, FluxOR thallium flux, CRC round 3 (AID 588760); conditions: Kir2.1-expressing cells, 20 min; series mostly up to 30 µM; thallium flux ratio, lower = inhibition: at the top concentration
Sequence (P35561 whole entry, looked up): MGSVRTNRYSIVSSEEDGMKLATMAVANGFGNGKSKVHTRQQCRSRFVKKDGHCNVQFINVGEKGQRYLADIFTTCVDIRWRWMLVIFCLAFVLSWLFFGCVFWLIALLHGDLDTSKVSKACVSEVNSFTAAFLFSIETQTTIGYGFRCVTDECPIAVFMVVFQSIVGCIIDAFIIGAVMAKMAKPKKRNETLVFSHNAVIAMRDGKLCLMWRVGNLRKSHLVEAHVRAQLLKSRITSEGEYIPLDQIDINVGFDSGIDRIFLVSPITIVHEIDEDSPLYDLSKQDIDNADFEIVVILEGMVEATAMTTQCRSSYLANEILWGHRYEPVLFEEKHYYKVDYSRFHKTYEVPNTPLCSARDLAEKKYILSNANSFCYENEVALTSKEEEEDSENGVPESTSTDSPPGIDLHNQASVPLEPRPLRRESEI
Procedure, shortened: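 Material: FluxOR-loaded Kir2.1 HEK293 cells | Times: 90 min dye load, 20 min compound, RT | Technique: Kinetic fluorescence of thallium-sensitive dye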

Thallium flux ratio, lower = inhibition, inactive:
CC(C1CC2CCC1C2)n1c(-c2ccco2)nnc1C(F)(F)F (stereo unspecified) 1.18
CC(CCC1CCCC1)n1c(-c2ccco2)n[nH]c1=S (stereo unspecified) 1.18
C[C@H](C1CCCCC1)n1c(-c2ccco2)n[nH]c1=S 1.4
COc1ccccc1C(=O)Nc1cc(NC(=O)c2ccccc2C(C)C)ccc1F 1.84
CC(C1CCCCC1)n1c(-c2ccco2)n[nH]c1=S (stereo unspecified) 1.24
CC(C1CC2CCC1C2)n1c(-c2cccn2C)n[nH]c1=S (stereo unspecified) 1.64
CC(C1C2CCC1CC2)n1c(-c2ccco2)n[nH]c1=S (stereo unspecified) 1.4
CC(C)Oc1ccccc1C(=O)Nc1cccc(NC(=O)c2ccccc2OC(F)(F)F)c1 1.86
COc1ccc(CCSc2nnc(-c3ccco3)n2C(C)C2CC3CCC2C3)cc1OC (stereo unspecified) 0.848
CC(C1CC2CCC1C2)n1c(SC(F)F)nnc1-c1ccco1 (stereo unspecified) 0.755
CC(C1CC2CCC1C2)n1c(-c2cccnc2)n[nH]c1=S (stereo unspecified) 1.93
COc1cccc(Cc2n[nH]c(=S)n2C(C)C2CC3CCC2C3)c1 (stereo unspecified) 1.77
C[C@@H](C1CCCCC1)n1c(-c2ccco2)n[nH]c1=S 1.59
CC(C1CC2CCC1C2)n1c(SCc2ccccc2)nnc1-c1ccco1 (stereo unspecified) 1.08
CC(NC(=O)c1ccco1)C1CC2CCC1C2 (stereo unspecified) 2.02
CC(C1CC2CCC1C2)n1c(SCC(=O)c2ccccc2)nnc1-c1ccco1 (stereo unspecified) 0.756
CC(C1CC2CCC1C2)n1cnnc1-c1ccco1 (stereo unspecified) 1.88
CC(c1cccc2ccccc12)n1c(-c2ccco2)n[nH]c1=S (stereo unspecified) 1.43
CC(C1CC2CCC1C2)n1c(-c2cccc(F)c2)n[nH]c1=S (stereo unspecified) 1.67
CC(C1CC2CCC1C2)n1c(-c2ccco2)n[nH]c1=O (stereo unspecified) 1.56

outcome, inactive:
CC(C1CC2CCC1C2)n1c(-c2ccc(N(C)C)cc2)n[nH]c1=S (stereo unspecified)
